Results pooled from the literature.
Lines come from different studies, so protocols differ.
Target: Serine/threonine-protein kinase NLK (NLK, Homo sapiens, UniProt Q9UBE8)
Sequence (Q9UBE8 1-527, as in one of the studies): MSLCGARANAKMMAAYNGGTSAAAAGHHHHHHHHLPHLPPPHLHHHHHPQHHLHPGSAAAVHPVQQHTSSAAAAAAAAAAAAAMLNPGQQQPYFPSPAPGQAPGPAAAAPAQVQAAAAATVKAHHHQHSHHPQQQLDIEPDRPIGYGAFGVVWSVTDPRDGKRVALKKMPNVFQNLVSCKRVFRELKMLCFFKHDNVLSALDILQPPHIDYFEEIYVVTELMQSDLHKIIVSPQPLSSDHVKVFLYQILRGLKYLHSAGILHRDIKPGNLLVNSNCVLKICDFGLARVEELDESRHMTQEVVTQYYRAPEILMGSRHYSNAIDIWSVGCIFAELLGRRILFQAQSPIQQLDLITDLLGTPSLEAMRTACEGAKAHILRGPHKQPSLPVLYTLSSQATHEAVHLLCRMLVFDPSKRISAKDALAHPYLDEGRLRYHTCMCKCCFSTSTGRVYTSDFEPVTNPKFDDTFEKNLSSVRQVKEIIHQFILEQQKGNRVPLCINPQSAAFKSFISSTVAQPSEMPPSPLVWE

| SMILES | test | setting | remaining binding [%] |
| --- | --- | --- | --- |
| CO[C@@H](C)c1c(Nc2ccc([C@@H](N(C)C(=O)C3CCS(=O)(=O)CC3)C(F)(F)F)cc2)cnc2cc(Cl)nn12 | cell-free assay, competition with immobilised ligand | 1 µM | 84 |
| c1cnn2ncc(-c3ccnc(N4CCC45COC5)n3)c2c1 | binding | 1 µM | 87 |
| O=C(NCC1CCOCC1)c1n[nH]cc1NC(=O)c1c(F)cccc1F | binding, competition with immobilised ligand | 1 µM | 85 |
| C[C@H](c1cccc(C#N)c1)n1cc(Cl)cc(C(N)=O)c1=N | cell-free assay, competition with immobilised ligand | 1 µM | 44 |
| COc1ncc2cc3ccccc3nc2c1C#N | binding, competition with immobilised ligand | 5 µM | 100 |
| CN(C)c1ncc(F)c(-c2cnn3ncccc23)n1 | binding | 1 µM | 74 |
| COc1ccc2c(c1)O[C@@H](c1ccc(OC)c(OC)c1)C[C@H]2NC(=O)C1(c2ccc3c(c2)OC(F)(F)O3)CC1 | cell-free assay, competition with immobilised ligand | 1 µM | 100 |
| Cc1cnc(Nc2ccc(C(=O)N3CCC(N4CCCC4)CC3)cc2)nc1-c1cc2ccccc2s1 | binding, competition with immobilised ligand | 1 µM | 69 |
| CN(C)c1ncnc(-c2ccc3nc(Nc4cc(CN5CCN(C(=O)CC(F)(F)F)CC5)ccn4)[nH]c3c2)c1Cl | cell-free assay, competition with immobilised ligand | 1 µM | 88 |
| CC1CCCN1c1nccc(-c2cnn3ncccc23)n1 (stereo not shown) | binding | 1 µM | 78 |
| O=C(NCCCN1CCOCC1)c1ccc(Nc2nccc(-c3cc4ccccc4s3)n2)cc1 | binding, competition with immobilised ligand | 1 µM | 94 |
| CN([C@@H]1CCc2c(CC(=O)O)c3cc(S(C)(=O)=O)ccc3n2C1)S(=O)(=O)c1ccc(F)cc1 | cell-free assay, competition with immobilised ligand | 1 µM | 100 |
| N[C@@H]1CCN(c2nccc(-c3cnn4ncccc34)n2)C1 | binding | 1 µM | 100 |
| CNC(=O)[C@@H]1CC[C@@H](n2c(-c3ccc4cnccc4c3)nc3ccc(C(=O)NCc4cccc(C(N)=O)c4)cc32)C1 | binding, competition with immobilised ligand | 1 µM | 100 |
| C[C@@H](c1ccc(-n2cnc3c(N)ncnc32)cc1)N1CCc2nn(C)c(Cc3ccccc3)c2C1=O | binding, competition with immobilised ligand | 0.1 µM | 80 |
| O=C1CCc2cc(Nc3cc(OC4CCOCC4)c([N+](=O)[O-])cc3Cl)ccc2N1 | cell-free assay, competition with immobilised ligand | 1 µM | 100 |
| Cc1cnn2ncc(-c3ccnc(N(C)C)n3)c2c1 | binding | 1 µM | 100 |
| CNC(=O)c1ccc(Nc2ncc(C(F)(F)F)c(NCc3nccnc3N(C)S(C)(=O)=O)n2)cc1 | cell-free assay, competition with immobilised ligand | 0.1 µM | 100 |
| CN(C)c1nccc(-c2cnn3ncccc23)n1 | binding | 1 µM | 100 |
| Nc1ncc2c(n1)-c1c([nH]c3ccc(C#CC4CC4)cc13)CCCC2 | binding, competition with immobilised ligand | 1 µM | 85 |
| O=C(c1ccc(Nc2ncc(Cl)c(-c3cc4ccccc4s3)n2)cc1)N1CCC(N2CCCC2)CC1 | binding, competition with immobilised ligand | 1 µM | 72 |
| C[C@@H]1CCN(c2nccc(-c3cnn4ncccc34)n2)C1 | binding | 1 µM | 70 |
